# Test results reported in ChEMBL document CHEMBL1687720 (Antimicrob Agents Chemother, 2009).
# What was measured:
# Plasmodium falciparum = assay: Downregulation of gamma-glutamylcysteine synthetase mRNA level in Plasmodium falciparum 3D7 trophozoites at 126 nM after 15 hrs by RT-qPCR analysis relative to untreated control; type: functional
# Summary of the method: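 P. falciparum 3D7 trophozoites are exposed to 126 nM compound for 12, 15 or 18 h, then harvested by saponin lysis at 37°C. RNA is extracted and reverse-transcribed, and transcripts are quantified by real-time PCR in quadruplicate. Analysis uses ΔΔCT with 18S rRNA as reference (LDH also checked), expressed as % of untreated control.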
# A549 [1] = assay: Effect on glutathione reductase expression in human A549 cells assessed as transcript level at 24 nM after 24 hrs by RT-qPCR analysis relative to untreated control; type: functional; conditions: in the assay text read “24 µM” for “24 nM”
# Summary of the method: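 A549 cells are seeded at 2.5 × 10^5 per 25-cm2 well. At 40–45% confluence they are treated for 24 h with 166 or 662 μM, 158 or 315 μM, or 5 or 24 μM compound; controls receive <5% DMSO. Total RNA is DNase-treated and qRT-PCR is run in quadruplicate. Values are normalized to GAPDH and given as % of untreated control.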
# A549 [2] = assay: Inhibition of glutathione S-transferase in human A549 cells assessed as enzyme activity at 5 µM after 24 hrs relative to untreated control; parameters: scale not given: the % may be the effect or the level left
smiles,measurement,setting,value
O=c1oc2c(O)c(O)c(O)c3c(=O)oc4c(O)c(O)c(O)c1c4c23 [CORULEOELLAGIC ACID],Activity,Plasmodium falciparum,25%
same,Activity,A549 [1],84%
same,Activity,A549 [2],101%
